Measured values: ChEMBL document CHEMBL1145910, “5,6,7-trisubstituted 4-aminopyrido[2,3-d]pyrimidines as novel inhibitors of adenosine kinase” (J Med Chem, 2003)

Assays:
Adenosine kinase [1] = target: Adenosine kinase (Homo sapiens, UniProt P55263); assay: Inhibition of adenosine kinase activity in IMR-32 human neuroblastoma cells; assay type: cell-based
Adenosine kinase [2] = target: Adenosine kinase (Rattus norvegicus, UniProt Q64640); assay: Inhibition adenosine kinase activity in rat brain in vitro; assay type: tissue-based
Mus musculus = assay: Percent maximal protective effect for hotplate analgesia in mice after 30 umol/kg intraperitoneal administration; assay type: functional
How it was run: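 Mice (n = 6-8 per group) tested on 55 °C hotplate 30 min after intraperitoneal dosing. %MPE = (postdrug latency − vehicle latency)/(cutoff latency − vehicle latency) × 100, cutoff 180 s; significance versus vehicle-treated mice at p < 0.05.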

Rattus norvegicus = assay: Reduction in formalin induced nociception after 10 umol/kg intraperitoneal administration

Chain of Adenosine kinase (Homo sapiens, UniProt P55263) (P55263 whole entry): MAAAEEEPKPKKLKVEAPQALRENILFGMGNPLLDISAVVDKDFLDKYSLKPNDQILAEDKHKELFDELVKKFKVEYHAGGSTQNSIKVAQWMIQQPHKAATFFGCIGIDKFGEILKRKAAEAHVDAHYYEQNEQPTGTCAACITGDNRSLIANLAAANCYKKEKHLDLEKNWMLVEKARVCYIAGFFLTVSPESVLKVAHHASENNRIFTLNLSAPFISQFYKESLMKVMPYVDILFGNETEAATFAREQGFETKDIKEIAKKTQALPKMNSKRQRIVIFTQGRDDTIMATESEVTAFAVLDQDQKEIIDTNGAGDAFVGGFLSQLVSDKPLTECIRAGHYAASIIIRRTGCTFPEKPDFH
Chain of Adenosine kinase (Rattus norvegicus, UniProt Q64640) (Q64640 whole entry): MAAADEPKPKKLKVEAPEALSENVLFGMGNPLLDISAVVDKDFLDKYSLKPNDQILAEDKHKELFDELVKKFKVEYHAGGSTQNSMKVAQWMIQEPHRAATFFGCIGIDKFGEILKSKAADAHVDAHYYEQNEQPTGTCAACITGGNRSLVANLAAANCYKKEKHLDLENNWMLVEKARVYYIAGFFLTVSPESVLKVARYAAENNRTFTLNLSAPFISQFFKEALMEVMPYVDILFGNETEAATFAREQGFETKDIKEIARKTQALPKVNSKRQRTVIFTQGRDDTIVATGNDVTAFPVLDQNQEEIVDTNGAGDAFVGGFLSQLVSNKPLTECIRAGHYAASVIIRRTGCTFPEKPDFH

`CC(C)c1c(-c2ccc(N3CCOCC3)nc2)nc2ncnc(N)c2c1-c1cccc(Br)c1` gave an IC50 (Adenosine kinase [1]) of over 1000 nM and an IC50 (Adenosine kinase [2]) of 400 nM.

With `CN(C)c1ccc(-c2nc3ncnc(N)c3c(-c3cccc(Br)c3)c2C2CCCCC2)cn1` the IC50 (Adenosine kinase [1]) was over 1000 nM and the IC50 (Adenosine kinase [2]) was 300 nM.

Molecule `Cc1ccc(-c2c(-c3cccs3)nc3ncnc(N)c3c2-c2ccc(C)c(F)c2)cc1F` has an IC50 (Adenosine kinase [1]) of 288 nM and an IC50 (Adenosine kinase [2]) of 0.25 nM.

`COc1ccc(-c2c(-c3cccs3)nc3ncnc(N)c3c2-c2cc(Br)cs2)cc1OC` showed an IC50 (Adenosine kinase [1]) of 25 nM and an IC50 (Adenosine kinase [2]) of 0.43 nM.

With `CN(C)c1ccc(-c2nc3ncnc(N)c3cc2-c2ccccc2)cc1` the IC50 (Adenosine kinase [1]) was 1500 nM and the IC50 (Adenosine kinase [2]) was 350 nM.

`CC(C)c1ccc(-c2c(-c3ccc(N(C)C)cc3)nc3ncnc(N)c3c2-c2ccc(C(C)C)cc2)cc1` gave an IC50 (Adenosine kinase [1]) of over 1000 nM and an IC50 (Adenosine kinase [2]) of 6.7 nM.

In the case of `Nc1ncnc2nc(-c3ccc(N4CCOCC4)nc3)c(-c3ccc(F)cc3)c(-c3cccc(Br)c3)c12`, the IC50 (Adenosine kinase [1]) is reported as 197 nM and the IC50 (Adenosine kinase [2]) is reported as 5 nM.

`CN(C)c1ccc(-c2nc3ncnc(N)c3c(-c3ccccc3)c2-c2ccccc2)cn1` was tested, and the IC50 (Adenosine kinase [1]) was 53 nM, the IC50 (Adenosine kinase [2]) was 3.2 nM and the Max protective effect (Mus musculus) was 50%. For the same molecule, the Max protective effect (Rattus norvegicus) was 38%.

Molecule `Clc1ccc(-c2cnc3c(N4CCOCC4)ncnc3n2)cc1` has an IC50 (Adenosine kinase [1]) of 22000 nM and an IC50 (Adenosine kinase [2]) of 410 nM.

`Nc1ncnc2nc(-c3ccc(N4CCOCC4)nc3)c(-c3ccccc3)c(-c3cccc(Br)c3)c12` was tested, and the IC50 (Adenosine kinase [1]) was 155 nM and the IC50 (Adenosine kinase [2]) was 4 nM.

`CN(C)c1ccc(-c2nc3ncnc(N)c3c(-c3cc(Br)cs3)c2C2CC2)cn1` was tested, and the IC50 (Adenosine kinase [1]) was 625 nM and the IC50 (Adenosine kinase [2]) was 60 nM.

With `COc1ccc(-c2c(-c3ccc(N(C)C)cc3)nc3ncnc(N)c3c2-c2cccc(Br)c2)cc1OC` the IC50 (Adenosine kinase [1]) was 350 nM and the IC50 (Adenosine kinase [2]) was 3.1 nM.

In the case of `COC(=O)Cc1c(-c2cccs2)nc2ncnc(N)c2c1-c1cccc(Br)c1`, the IC50 (Adenosine kinase [1]) is reported as 163 nM and the IC50 (Adenosine kinase [2]) is reported as 3 nM.

`Nc1ncnc2nc(-c3cccs3)c(-c3ccccc3)c(-c3ccccc3)c12` gave an IC50 (Adenosine kinase [1]) of 49 nM and an IC50 (Adenosine kinase [2]) of 0.55 nM.

For `CN(C)c1ccc(-c2nc3ncnc(N)c3c(-c3ccccc3)c2-c2ccccc2)cc1`, the IC50 (Adenosine kinase [1]) was 250 nM, the IC50 (Adenosine kinase [2]) was 16 nM and the Max protective effect (Mus musculus) was 77%.

`COCCN(C)c1ccc(-c2nc3ncnc(N)c3c(-c3cc(Br)cs3)c2-c2ccc(OC)c(OC)c2)cc1` gave an IC50 (Adenosine kinase [1]) of 367 nM and an IC50 (Adenosine kinase [2]) of 0.98 nM.

`CN(C)c1ccc(-c2c(-c3ccc(N4CCOCC4)nc3)nc3ncnc(N)c3c2-c2cccc(Cl)c2)cc1` was tested, and the IC50 (Adenosine kinase [1]) was 130 nM and the IC50 (Adenosine kinase [2]) was 37 nM.

For `CN(C)c1ccc(-c2nc3ncnc(N)c3c(-c3cccc(Cl)c3)c2-c2ccccc2)cn1`, the IC50 (Adenosine kinase [1]) was 130 nM, the IC50 (Adenosine kinase [2]) was 5 nM and the Max protective effect (Mus musculus) was 56%. For the same molecule, the Max protective effect (Rattus norvegicus) was 39%.

With `CCCCCc1c(-c2ccc(N(C)C)nc2)nc2ncnc(N)c2c1-c1cccc(Br)c1` the IC50 (Adenosine kinase [1]) was 625 nM and the IC50 (Adenosine kinase [2]) was 55 nM.

Molecule `Nc1ncnc2nc(-c3ccc(N4CCOCC4)nc3)c(Cc3ccccc3)c(-c3cccc(Br)c3)c12` has an IC50 (Adenosine kinase [1]) of 450 nM and an IC50 (Adenosine kinase [2]) of 63 nM.
